Screens (PubChem)
Hits are enriched below; roughly 3.8% of the tested compounds scored in any of these assays.
CSC inhib: cancer stem cell inhibition | cancer stem cell-like cells viability, luminescence | inhibition, % at 7.5 µM | hit rate 1.1% among 300,000 | AID 2717; in the data active = inhibition above about 75%; tested in HMLE shEcad cells
TMEM16A inh: mouse TMEM16A channel inhibition, primary screen; Q8BHY3; HEK293 TMEM16A/YFP iodide influx fluorescence, ionomycin; normalized B-score (activity score, 25-100; higher = stronger inhibition) at 10 µM; hit rate 1.2% among 310,000;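 active = ratio plate-corrected score three or more library SD toward inhibition, starting fluorescence score within five deviations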;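 note: score derived from kinetic fluorescence span divided by baseline fluorescence per well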
MC4R barr agon: human MC4R agonism via beta-arrestin; P32245; U2OS MC4R beta-arrestin complementation, luminescence; percent of melanotan II response, DMSO zero; hit rate 0.98% among 360,000; activation, % at 8.9 µM;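 active = activation above a per-plate cutoff, the mean activation of sample wells on that plate plus 3 SD, cut at about 8% in these data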
Beta cell apopt: blocks beta cell apoptosis; INS-1E cytokine-induced death, ATP luminescence, 48 h; percent of positive-control rescue, neutral wells zero; protection from apoptosis, % (no concentration beside the values); hit rate 0.8% among 300,000;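 active = Every replicate reaches about 75%, or at least half do and their mean reaches it too, limit read from the data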;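 note: higher means more ATP so stronger rescue from cytokine killing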
MC4R antagonist: blocks human MC4R cAMP signaling; P32245; MC4R-expressing cells, MTII-stimulated cAMP, LANCE TR-FRET; inhibition, % at 6.5 µM; hit rate 0.48% among 360,000;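 active = inhibition above its plate's cutoff, the mean of tested wells on that plate plus 3 SD, cut at about 29% in these data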
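Assay system: human MC4R-expressing U2OS cells; reagent: Melanotan II stimulation of cells; dosing: 6.5 µM single dose; timing: compound 30 min, challenge 1 h, detection 1 h; signal: TR-FRET cAMP assay; replicates: one well per compound, no replicates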
ANO1 activ: mouse TMEM16A channel activation, primary screen; Q8BHY3; HEK293 TMEM16A/YFP-H148Q/I152L, iodide quench fluorescence; active compounds read low; B-score at 10 µM; hit rate 0.3% among 340,000;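 active = fluorescence-ratio B-score plate-corrected deviation score at least 3 library SD below zero, with starting fluorescence score within 5 deviations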;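 note: channel opened by trigger with iodide after compound preincubation; score built on the fluorescence ratio of max minus min over baseline; more negative score means more quench and so TMEM16A activation or potentiation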
TMEM16A reconf: re-confirmation of mouse TMEM16A chloride channel inhibitors | shares compounds with TMEM16A inh | HEK293 TMEM16A/YFP-H148Q, iodide quench fluorescence; ionomycin added to raise cell calcium | inhibition, % at 10 µM | hit rate 39% among 2,300 | AID 652189;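 active = mean duplicate percent inhibition, scaled so buffer wells are 0 and the reference blocker 100, over three buffer SD above buffer mean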
TMEM16A Ca cntr: counter-screen for TMEM16A inhibitors: effect on calcium mobilization; shares compounds with TMEM16A inh; TMEM16A/YFP HEK293, Fluo4 calcium mobilization; calcium response (% of ionomycin), % at 10 µM; hit rate 2% among 2,300; AID 652231;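 active = duplicate-averaged calcium signal over 20% of the ionomycin maximum, relative to buffer baseline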;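 note: each well's signal is peak minus trough fluorescence divided by its pre-addition baseline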
Parental YFP cnt: counter-screen for TMEM16A inhibitors: effect in parental YFP-HEK293 cells; AID 652233; shares compounds with TMEM16A inh; iodide YFP quench, ionomycin; YFP ratio F(max-min)/F0 at 10 µM; 2,300 tested, under 10 active;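 active = yellow fluorescent protein signal ratio exceeding the buffer control mean by over 5 SD of those controls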;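 note: ratio is mean of duplicate wells from kinetic YFP trace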
ClC-1 inh: blocks the rat ClC-1 voltage-dependent chloride channel | shares compounds with TMEM16A inh | ratio percent, % at 10 µM | CHO ClC-1-YFP, iodide influx fluorescence quench; iodide control reads 0, buffer control 100 | AID 652236 | 2,300 tested, under 10 active;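 active = duplicate-mean ratio percent above the mean of iodide-only control wells, which defines zero, plus 5 of their SD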;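 note: higher percent means stronger block of ClC-1 iodide influx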
Target sequence (P35524 whole entry, looked up): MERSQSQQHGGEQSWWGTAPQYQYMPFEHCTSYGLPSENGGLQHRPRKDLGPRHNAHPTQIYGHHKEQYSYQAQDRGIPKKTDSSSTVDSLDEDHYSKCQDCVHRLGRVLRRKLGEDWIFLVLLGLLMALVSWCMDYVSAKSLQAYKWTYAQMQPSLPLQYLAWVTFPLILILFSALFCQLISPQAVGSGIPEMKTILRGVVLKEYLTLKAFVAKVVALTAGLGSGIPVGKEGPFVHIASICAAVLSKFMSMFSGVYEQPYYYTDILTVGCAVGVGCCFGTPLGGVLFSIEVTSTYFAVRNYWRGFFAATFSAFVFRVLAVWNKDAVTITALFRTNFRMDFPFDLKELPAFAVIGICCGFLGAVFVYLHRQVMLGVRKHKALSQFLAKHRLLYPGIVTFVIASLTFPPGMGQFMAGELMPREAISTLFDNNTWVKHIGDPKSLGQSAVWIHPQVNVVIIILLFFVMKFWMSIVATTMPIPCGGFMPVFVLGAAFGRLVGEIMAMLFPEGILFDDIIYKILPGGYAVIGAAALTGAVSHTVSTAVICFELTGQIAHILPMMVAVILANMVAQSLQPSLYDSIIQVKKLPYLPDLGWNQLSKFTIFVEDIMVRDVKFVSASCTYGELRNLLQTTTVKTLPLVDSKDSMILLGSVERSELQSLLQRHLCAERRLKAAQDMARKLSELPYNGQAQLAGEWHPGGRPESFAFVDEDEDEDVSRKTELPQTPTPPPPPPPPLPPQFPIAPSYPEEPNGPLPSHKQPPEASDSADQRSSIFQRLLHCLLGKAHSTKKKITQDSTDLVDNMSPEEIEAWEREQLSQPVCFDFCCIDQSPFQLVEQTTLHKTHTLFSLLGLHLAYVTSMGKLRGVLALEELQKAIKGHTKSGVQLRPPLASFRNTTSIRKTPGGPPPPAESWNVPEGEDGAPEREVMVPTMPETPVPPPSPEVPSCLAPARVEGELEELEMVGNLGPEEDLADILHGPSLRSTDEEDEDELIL
Hits are given with their value; . = inactive; / = not tested or not shown.

SMILES	CSC inhib	TMEM16A inh	MC4R barr agon	Beta cell apopt	MC4R antagonist	ANO1 activ	TMEM16A reconf	TMEM16A Ca cntr	Parental YFP cnt	ClC-1 inh
CCC(C)NS(=O)(=O)c1ccc(S(=O)(=O)N2CCCC3(CCCCC3)C2)cc1 (centres undefined)	.	100	.	.	.	.	52%	.	.	.
CCCC1(c2ccccc2)NC(=O)N(CC(=O)Nc2cc(C)on2)C1=O (centres undefined)	.	.	.	.	.	.	/	/	/	/
O=C(Cn1cnc2ccccc21)Nc1ccc(SC(F)F)cc1	.	25	.	.	.	.	20.5%	.	.	.
OC1(c2ccc(OC(F)F)cc2)CSC(=Nc2cccnc2)N1C1CC1 (centres undefined)	.	100	.	.	.	.	20.0%	.	.	.
Oc1ccc(Nc2nc(-c3ccccc3F)nc3ccccc23)cc1	.	.	.	.	.	.	/	/	/	/
Cc1cc(C)cc(NC(=S)N2CCN(S(=O)(=O)c3ccccc3)CC2)c1	.	.	.	.	.	.	/	/	/	/
Cc1ccsc1C=Nc1c(C)n(C)n(-c2ccccc2)c1=O	.	.	.	.	.	.	/	/	/	/
Cc1ccc(S(=O)(=O)Nc2ccc(Cl)cc2C(=O)c2ccccc2)cc1	.	25	.	.	.	.	.	.	.	.
N#CC1=C(N)OC2=C(CCc3ccccc32)C1c1ccccc1Cl (centres undefined)	.	.	.	.	.	.	38%	.	.	.
COc1ccc(C(C)=O)c(OCC(=O)NCCC2=CCCCC2)c1	/	/	.	/	.	/	/	/	/	/
CCC(Sc1ccc2nnc(-c3ccc(OC)c(OC)c3)n2n1)C(=O)O (centres undefined)	.	100	.	.	.	.	.	.	.	.
NC(Cc1ccccc1)c1csc(Nc2ccc(C(=O)c3ccccc3)cc2)n1 (centres undefined)	/	/	.	/	.	/	/	/	/	/
Cc1cc(NC(=O)c2cc(-c3ccccn3)nc3ccccc23)no1	.	.	.	.	.	.	/	/	/	/
OC1c2cc(Cl)ccc2-c2c(Cl)cc(Cl)cc21 (centres undefined)	/	/	.	/	.	.	/	/	/	/
CCN1/C(=C/C=C/C=C/C=C/c2sc3ccccc3[n+]2CC)Sc2ccccc21	.	.	.	.	.	.	45%	.	.	.
N#Cc1ccc(NC(=O)Cn2cnc(S(=O)(=O)N3CCCC3)c2)cc1	.	.	.	.	.	.	/	/	/	/
COc1ccc(-c2noc(CCC(=O)N3CCN(c4ccc(C(F)(F)F)cc4)CC3)n2)cc1	/	/	.	/	.	/	/	/	/	/
COc1ccc(Cc2noc(CN3CCN(c4ccc(Cl)cn4)CC3)n2)cc1OC	.	100	.	.	.	.	27.5%	.	.	.
CCOc1ccc(Cc2c(Cl)nc(SC)nc2N(C)C)cc1	.	25	.	.	.	.	.	.	.	.
COc1cc(/C=C/C(=O)c2ccc3c(c2)OCCO3)cc(Br)c1OCC(=O)N(C)C	/	.	.	.	.	.	.	.	.	.
COc1ccc(N(CC(=O)NC2CCS(=O)(=O)C2)S(=O)(=O)c2cc(C)ccc2C)cc1 (centres undefined)	.	/	.	.	.	.	/	/	/	/
CC(Sc1ccsc1[N+](=O)[O-])C(=O)NCc1ccccc1 (centres undefined)	.	.	/	.	/	/	/	/	/	/
CN(C)S(=O)(=O)N1CCC(Oc2cccc(C(=O)NC3CCCCC3)c2)CC1	.	.	.	.	.	.	/	/	/	/
Cc1c(C(C)(C)C)sc(=NC(=O)c2ccccc2O)n1C	.	.	.	.	.	.	/	/	/	/
CC(C(=O)NC1CCCc2ccccc21)N1CCN(Cc2ccc3c(c2)OCO3)CC1 (centres undefined)	.	25	.	.	.	.	.	.	.	.
SMILES	CSC inhib	TMEM16A inh	MC4R barr agon	Beta cell apopt	MC4R antagonist	ANO1 activ	TMEM16A reconf	TMEM16A Ca cntr	Parental YFP cnt	ClC-1 inh
CC(C)C(NC(=O)c1ccccc1NC(=O)C(C)(C)C)C(=O)N1CCOCC1 (centres undefined)	.	/	.	.	.	.	/	/	/	/
Cc1cc(C)n(CCC(=O)N2CCCC(N3CCN(c4cccc(Cl)c4)CC3)C2)n1 (centres undefined)	.	.	.	.	.	.	/	/	/	/
CCCc1nnc(SCC(=O)N(CC)CC)n1CC1CCCO1 (centres undefined)	.	.	.	.	.	.	/	/	/	/
Cc1c(C(C)(C)C)s/c(=N/S(=O)(=O)c2ccccc2)n1C	.	100	.	.	.	.	.	.	.	.
CCC(C)NC(=O)Nc1ccc(Br)cc1 (centres undefined)	.	.	.	.	.	.	/	/	/	/
CCCOc1ccc(C(=O)Nc2ccc3c(c2)OCCO3)cc1	.	.	.	.	.	.	/	/	/	/
O=C1c2ccccc2C(=O)c2c(NCCCN(CCO)CCO)cccc21	/	/	.	/	.	.	/	/	/	/
CC1CCC(NC(=O)CCS(=O)(=O)c2ccc3c(c2)NC(=O)CS3)CC1 (centres undefined)	.	25	.	.	.	.	.	.	.	.
COc1ccc(-n2c(C)cc(C(=O)COC(=O)Cn3cnc4ccccc43)c2C)cc1	.	100	.	.	.	.	23.0%	.	.	.
Cc1ccc(S(=O)(=O)N(C)c2ccc3ccccc3c2)cc1	.	100	.	.	.	.	.	.	.	.
O=C(Nc1ccc2c(c1)OCO2)N1CCN(C(=O)C2CCCO2)CC1 (centres undefined)	.	25	.	.	.	.	.	.	.	.
CSc1ccccc1-c1nnc(-c2ccc(C)cc2)o1	.	25	.	.	.	.	.	.	.	.
CN(CC1COc2ccccc2O1)C(=O)CCNS(=O)(=O)c1ccc(F)c(Cl)c1 (centres undefined)	/	/	.	/	.	/	/	/	/	/
Cc1ccc(NC(=O)Cc2ccc(Cl)c(Cl)c2)cc1S(=O)(=O)N(C)C	.	25	.	.	.	.	16.5%	.	.	.
CCOC(=O)N1CCC(N2Cc3cccc(C(=O)NCC4CCN(CC(C)C)C4)c3C2=O)CC1 (centres undefined)	.	100	.	.	.	.	.	.	.	.
CCOC(=O)N1CCN(C(=O)c2cc(COc3ccc4ncccc4c3)on2)CC1	.	25	.	.	.	.	31.0%	.	.	.
Cc1noc(C)c1COC(=O)c1cccc(S(=O)(=O)N2CCCCCC2)c1	.	25	.	.	.	.	.	.	.	.
